Experimental data reported in ChEMBL document CHEMBL1828531, “Pyrazol-3-propanoic acid derivatives as novel inhibitors of leukotriene biosynthesis in human neutrophils” (Eur J Med Chem, 2011).

Key:
[1] = target: T1, Polyunsaturated fatty acid 5-lipoxygenase (Homo sapiens) (UniProt P09917); experiment: Inhibition of recombinant human 5-Lipoxygenase expressed in Escherichia coli lysate assessed as residual activity at 10 uM after 10 mins by HPLC analysis
T1 sequence (whole entry): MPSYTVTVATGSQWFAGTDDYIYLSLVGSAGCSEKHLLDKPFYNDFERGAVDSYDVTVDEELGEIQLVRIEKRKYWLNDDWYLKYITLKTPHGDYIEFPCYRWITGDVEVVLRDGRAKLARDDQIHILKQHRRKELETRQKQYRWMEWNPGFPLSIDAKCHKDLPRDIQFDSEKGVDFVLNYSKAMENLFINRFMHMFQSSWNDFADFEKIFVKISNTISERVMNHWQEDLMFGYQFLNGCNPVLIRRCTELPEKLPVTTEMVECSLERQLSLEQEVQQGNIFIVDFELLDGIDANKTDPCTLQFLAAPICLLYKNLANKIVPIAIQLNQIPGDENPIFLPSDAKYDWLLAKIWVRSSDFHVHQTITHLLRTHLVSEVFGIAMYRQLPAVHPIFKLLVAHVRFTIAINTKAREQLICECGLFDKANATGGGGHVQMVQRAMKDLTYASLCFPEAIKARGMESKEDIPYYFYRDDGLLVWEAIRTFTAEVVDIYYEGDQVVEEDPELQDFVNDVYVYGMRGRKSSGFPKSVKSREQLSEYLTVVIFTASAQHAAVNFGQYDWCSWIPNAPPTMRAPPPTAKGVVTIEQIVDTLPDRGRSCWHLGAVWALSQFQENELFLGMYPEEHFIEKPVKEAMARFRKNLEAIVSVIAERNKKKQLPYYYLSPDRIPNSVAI
In short: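 Human 5-LO expressed at 30 °C in E. coli MV1190 (pT3-5LO); lysate 40,000 g supernatant in PBS pH 7.4 with 1 mM EDTA. Preincubated with compound 10 min at 4 °C, warmed 30 s at 37 °C. Started with 2 mM CaCl2 plus 20 µM AA, 10 min at 37 °C. Methanol stop, HPLC. Residual % versus 0.3% DMSO vehicle, n = 3–5.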

[2] = tested on: A549; experiment: Inhibition of mPGES1-mediated PGE2 production in IL1-beta stimulated human A549 cells assessed as residual activity at 10 uM after 15 mins; format: cell-based
In short: (§1)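 Microsomes from IL-1β (1 ng/ml, 72 h) stimulated A549 cells, diluted in 0.1 M potassium phosphate pH 7.4 with 2.5 mM glutathione. Compound or 1% DMSO added, 15 min at 4 °C. Started with 20 µM PGH2 (final), 1 min at 4 °C. Stopped with FeCl2/citric acid containing 11β-PGE2 internal standard. PGE2 by RP-C18 solid-phase extraction and peak integration.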

[3] = target: Prostaglandin G/H synthase 1 (Homo sapiens, UniProt P23219); experiment: Inhibition of COX1-mediated 12-HHT production in human platelet after 5 mins by HPLC analysis
Chain of Prostaglandin G/H synthase 1 (P23219 whole entry): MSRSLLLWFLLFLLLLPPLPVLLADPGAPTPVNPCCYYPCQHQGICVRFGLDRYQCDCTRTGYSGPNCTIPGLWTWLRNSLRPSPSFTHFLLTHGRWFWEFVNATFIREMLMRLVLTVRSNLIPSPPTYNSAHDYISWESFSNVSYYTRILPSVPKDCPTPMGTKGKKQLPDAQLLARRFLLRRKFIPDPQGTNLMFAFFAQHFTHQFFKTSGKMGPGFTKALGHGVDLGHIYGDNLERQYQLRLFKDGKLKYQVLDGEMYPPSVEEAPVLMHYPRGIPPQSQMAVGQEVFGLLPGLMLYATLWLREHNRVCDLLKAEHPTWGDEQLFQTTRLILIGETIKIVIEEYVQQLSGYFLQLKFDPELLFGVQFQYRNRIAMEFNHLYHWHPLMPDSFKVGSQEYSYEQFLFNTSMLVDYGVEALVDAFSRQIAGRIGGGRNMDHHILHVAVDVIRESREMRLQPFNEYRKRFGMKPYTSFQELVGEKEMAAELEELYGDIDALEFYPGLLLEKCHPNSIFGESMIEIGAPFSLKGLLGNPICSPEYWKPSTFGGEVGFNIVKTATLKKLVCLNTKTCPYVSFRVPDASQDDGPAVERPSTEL
In short: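 Washed human platelets, 10^8/mL in PBS with 1 mM CaCl2, preincubated with compound 4 min at 4 °C then 1 min at 37 °C. 5 µM AA added for 5 min at 37 °C. Methanol/HCl stop, PGB1 added, 12-HHT by HPLC. Residual activity at 10 µM. IC50 by interpolation from 4–5 concentrations.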

[4] = target: T1, Polyunsaturated fatty acid 5-lipoxygenase (Homo sapiens); experiment: Inhibition of 5-Lipoxygenase in arachidonic acid-stimulated human neutrophils assessed as residual activity at 10 uM after 15 mins by HPLC analysis in presence of A23187
In short: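 Human neutrophils, 5 × 10^6/mL in PBS/glucose/1 mM CaCl2, preincubated 15 min at RT, then 2.5 µM A23187 plus 20 µM AA for 10 min at 37 °C. Methanol stop, PGB1 internal standard, HPLC of LTB4, its all-trans isomers and 5-H(p)ETE. Residual % versus 0.3% DMSO vehicle, mean ± SEM, n = 3–5. IC50 by linear interpolation from 4–5 concentrations.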

[5] = target: T2, Polyunsaturated fatty acid lipoxygenase ALOX12 (Homo sapiens, UniProt P18054); experiment: Inhibition of 12-Lipoxygenase-mediated 12-HETE in human neutrophil after 15 mins by HPLC analysis
T2 sequence (P18054 whole entry): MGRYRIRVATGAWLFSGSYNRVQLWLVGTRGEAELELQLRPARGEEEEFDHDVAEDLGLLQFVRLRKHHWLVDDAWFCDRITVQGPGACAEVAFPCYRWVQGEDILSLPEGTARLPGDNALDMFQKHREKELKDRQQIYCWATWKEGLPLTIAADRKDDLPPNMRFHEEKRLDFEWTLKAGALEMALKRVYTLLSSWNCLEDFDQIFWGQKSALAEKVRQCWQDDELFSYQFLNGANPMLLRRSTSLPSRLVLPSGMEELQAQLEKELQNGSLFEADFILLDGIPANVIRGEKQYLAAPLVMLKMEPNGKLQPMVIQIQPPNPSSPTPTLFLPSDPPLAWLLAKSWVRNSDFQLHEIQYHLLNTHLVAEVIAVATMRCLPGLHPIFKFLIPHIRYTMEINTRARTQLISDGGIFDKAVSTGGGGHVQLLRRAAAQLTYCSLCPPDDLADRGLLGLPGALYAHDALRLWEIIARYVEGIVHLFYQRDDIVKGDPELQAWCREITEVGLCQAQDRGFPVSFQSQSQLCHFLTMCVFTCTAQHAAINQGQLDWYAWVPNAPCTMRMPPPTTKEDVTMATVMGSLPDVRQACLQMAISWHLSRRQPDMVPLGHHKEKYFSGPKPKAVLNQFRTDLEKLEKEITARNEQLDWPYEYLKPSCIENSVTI
In short: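 Freshly isolated human blood neutrophils, 5 × 10^6/mL in PBS pH 7.4 with 1 mg/mL glucose and 1 mM CaCl2, preincubated with compound 15 min at RT. Stimulated with 2.5 µM A23187 plus 20 µM AA for 10 min at 37 °C. Stopped with methanol/HCl, PGB1 internal standard. 12-HETE or 15-HETE measured by HPLC. Residual activity tested at 30 µM.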

[6] = Inhibition of mPGES1-mediated PGE2 production in IL1-beta stimulated human A549 cells after 15 mins; format: cell-based; details: A549, 0.25 h; in short: as §1

With `Cc1ccc(-c2cc(CCC(=O)Oc3ccc(C(C)C)cc3)nn2-c2ccccc2)cc1` the Activity [1] was 95.3%, the Activity [2] was 108% and the IC50 [3] was 0.3 µM. It also gave an Activity [4] of 20.4%, an IC50 [5] of over 10 µM and an IC50 [6] of over 10 µM.
Work on `Cc1ccc(-c2cc(CCC(=O)Oc3ccc(C(C)C)cc3)nn2-c2ccc(Cl)nn2)cc1` yielded an Activity [1] of 92.7%, an Activity [2] of 91.4% and an IC50 [3] of over 10 µM. It also gave an Activity [4] of 46.4%, an IC50 [5] of over 10 µM and an IC50 [6] of over 10 µM.
Work on `Cc1ccc(-c2cc(CCC(=O)N3CCN(Cc4ccc(C(C)(C)C)cc4)CC3)nn2-c2ccc3ccccc3n2)cc1` yielded an Activity [1] of 51.5%, an Activity [2] of 75% and an IC50 [3] of 0.041 µM. It also gave an Activity [4] of 16.4%, an IC50 [5] of over 10 µM and an IC50 [6] of over 10 µM.
Work on `CCOC(=O)C1CCN(C(=O)CCc2cc(-c3ccc(C)cc3)n(-c3ccc4ccccc4n3)n2)CC1` yielded an Activity [1] of 69.9%, an Activity [2] of 84% and an IC50 [3] of 0.9 µM. The Activity [4] was 25.8%, the IC50 [5] was over 10 µM and the IC50 [6] was over 10 µM.
Compound `CCOC(=O)C1CCN(C(=O)CCc2cc(-c3ccc(C(F)(F)F)cc3)n(-c3ccc(Cl)nn3)n2)CC1` has an Activity [1] of 72.6%, an Activity [2] of 103% and an IC50 [3] of over 10 µM. For the same compound, the Activity [4] was 62%, the IC50 [5] was over 10 µM and the IC50 [6] was over 10 µM.
`Cc1ccc(-c2cc(CCC(=O)N3CCN(Cc4ccc(C(C)(C)C)cc4)CC3)nn2-c2ccccc2)cc1` gave an Activity [1] of 85.6%, an Activity [2] of 84.6% and an IC50 [3] of 2.5 µM. For the same compound, the Activity [4] was 13.5%, the IC50 [5] was over 10 µM and the IC50 [6] was over 10 µM.
With `Cc1ccc(-c2cc(CCC(=O)Oc3ccc(C(C)C)cc3)nn2-c2ccc3ccccc3n2)cc1` the Activity [1] was 79.6%, the Activity [2] was 88% and the IC50 [3] was 0.014 µM. The Activity [4] was 65.4%, the IC50 [5] was over 10 µM and the IC50 [6] was over 10 µM.
`CC(C)(C)c1ccc(CN2CCN(C(=O)CCc3cc(-c4ccc(F)cc4)n(-c4ccc(Cl)nn4)n3)CC2)cc1` gave an Activity [1] of 55.3%, an Activity [2] of 75.6% and an IC50 [3] of over 10 µM. For the same compound, the Activity [4] was 23.4%, the IC50 [5] was over 10 µM and the IC50 [6] was over 10 µM.
With `CCOC(=O)C1CCN(C(=O)CCc2cc(-c3ccc(C)cc3)n(-c3ccccc3)n2)CC1` the Activity [1] was 102%, the Activity [2] was 82.6% and the IC50 [3] was over 10 µM. The Activity [4] was 6.7%, the IC50 [5] was over 10 µM and the IC50 [6] was over 10 µM.
